Data: publication PMC10824272 (Biomedicine & pharmacotherapy = Biomedecine & …, 2023)
Values joined by “and” are separate entries in the source; they are usually repeats but may differ in a detail not shown here. Identical values can stand only once.

Assays:
SW480^cld1 cells [1] = assay: Cell viability; type: cell-based, human
How it was run: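 Claudin-1-overexpressing SW480cld1 and SW620 cells grown in RPMI with 10% FBS and exposed for 72 hours to a range of test compound concentrations. Viability measured by PrestoBlue reagent. EC50 calculated from the concentration–viability data.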

normal IEC-6 cells = assay: Cell viability; type: cell-based; conditions: 72 hours
How it was run: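 Cells maintained in RPMI plus 10% FBS. Viability read with PrestoBlue reagent per kit protocol after 72 h exposure to test compound.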

SW480^cld1 cells [2] = assay: Anoikis-induced apoptosis assay; type: cell-based; conditions: claudin-1 overexpressed SW480^cld1
How it was run: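 Anoikis induced by plating cells on poly-HEMA-coated culture plates. Apoptosis quantified with a cell death detection ELISA. Parental lines were cultured in RPMI with 10% FBS. Claudin-1-overexpressing SW480 and claudin-1-knockdown SW620 derivatives were used.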

SW480^cld1 cells [3] = assay: Transwell matrigel invasion assay; type: cell-based, human; conditions: PDS-0330 25μM; P < 0.0001 vs control and 20A
[4] = test system: claudin-1 overexpressed PDX tumor; assay: Chemo-resistant patient-derived xenograft; type: in vivo, athymic nude mice
How it was run: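 Chemo-resistant PDX tumor fragments (~2mm3) implanted subcutaneously in 6-week-old athymic nude mice. Once tumors were palpable, dosed once weekly for four weeks (n=5 mice/group), vehicle controls included. Caliper volume from […], tracked over time. Tumor sections stained by IHC for Ki67 and cleaved PARP.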

[5] = Metabolic stability, phase I; type: in vitro ADME, human
How it was run: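 Phase I stability in human liver microsomes (20 mg/ml stock), 100 mM potassium phosphate pH 7.4, 10 mM MgCl2, 2 mM NADPH. Mix pre-incubated 10 min at 37 °C. Output is percent parent remaining per time point. Elimination rate constant taken from first-order plot of ln area ratio versus time.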

human claudin-1 = target: T1, human claudin-1 (Homo sapiens, UniProt O95832); assay: Microscale thermophoresis; type: binding
T1 sequence (O95832 1-211): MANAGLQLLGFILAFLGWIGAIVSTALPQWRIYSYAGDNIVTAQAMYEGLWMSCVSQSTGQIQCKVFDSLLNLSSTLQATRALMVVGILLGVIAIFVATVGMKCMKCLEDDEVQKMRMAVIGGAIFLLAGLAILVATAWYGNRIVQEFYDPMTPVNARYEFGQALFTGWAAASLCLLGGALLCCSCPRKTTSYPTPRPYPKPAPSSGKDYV

[6] = target: T2, claudin-1/Src association (Homo sapiens, UniProt O95832); assay: Claudin-1 immunoprecipitation / Src immunoblot in SW620 cells; type: cell-based; conditions: 12.5μM and 25μM
T2 sequence (O95832 1-211): T1 sequence (O95832 1-211)

[7] = test system: pSrc, pAkt, Bcl2, Bcl-xL, survivin, cleaved PARP in SW620 and SW480^cld1 cells; assay: Immunoblotting of signaling and apoptosis markers; type: cell-based, human; conditions: PDS-0330 12.5 and 25μM
How it was run: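 Treated cells (vehicle or 12.5 and 25 μM) lysed. 10–30 μg protein per lane resolved by SDS-PAGE and immunoblotted, with enhanced chemiluminescence detection on film. Antibodies included p-Src (Tyr416), pAkt and total Akt, with GAPDH or β-actin as loading reference.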

[8] = PDS-0330 5mg/kg and 10mg/kg once/week for four weeks

With `O=C(NC(=S)Nc1ccc(-c2nc3ccccc3o2)cc1)c1ccc2ccccc2c1` [PDS-0330, N-((4-(benzo[d]oxazol-2-yl)phenyl)carbamothioyl)-2-naphthamide] the EC50 (SW480^cld1 cells [1]; Homo sapiens, 72 h, read-out: EC50, cell viability) was 8.4 µM, the “CI index, % cell survival in combination with 5-FU” value (SW480^cld1 cells [1]; PDS-0330 with 5-FU (5μM)) was less than 1 and the “effect on cell growth/survival” value (normal IEC-6 cells) was “no effect”. For the same compound, the resistance to anoikis (SW480^cld1 cells [2]) was “dramatically reduced the resistance to anoikis”, the cell invasion (SW480^cld1 cells [3]) was “significantly inhibited” and the “apoptosis in tumors (cleaved PARP, Bcl-xL, survivin)” value ([4]; PDS-0330 5mg/kg and 10mg/kg) was “increase in apoptosis”. The “proliferation in tumors (Ki67)” value ([4]; PDS-0330 5mg/kg and 10mg/kg) was “decreased proliferation”, the “mean tumor volume and tumor weight” value [4, 8] was “significantly reduced” and the primary tumor growth [4, 8] was “reduced primary tumor growth in a statistically significant manner”. The “drug remaining after 60 min” value ([5]; HLM, phase I metabolism, 60 min) was 90%, the “metabolism in the presence of HLM” value ([5]; phase I) was less than 15% and the Hill coefficient (human claudin-1; 37°C) was ~ 5 and 4.5. For the same compound, the Kd (human claudin-1; binding affinity, 37°C, fit to Hill-Langmuir equation) was 44.9 ± 5.6 µM, the Kd (human claudin-1; equilibrium dissociation constant (Kd), Cy3-labeled human claudin-1, 25 °C, eight independent acquisitions) was 22.9 ± 3 µM and the “binding affinity to other claudin subtypes, fold lower than claudin-1” value (human claudin-1; human claudin-19 and mouse claudin-4 vs human claudin-1) was ~ 4 fold. For the same compound, the “association of Src with claudin-1” value [6] was “significantly interferes”, the Akt activation [7] was “suppressing Akt activation” and the “Bcl-2 and Bcl-xL expression” value [7] was “inhibiting”. For the same compound, the “anti-apoptotic proteins Bcl2, Bcl-xL and Survivin” value ([7]; SW480^cld1 and SW620) was “decrease”, the “apoptotic protein cleaved PARP” value ([7]; SW480^cld1 and SW620) was “increase” and the Src phosphorylation ([7]; SW620 and SW480^cld1) was “prevents Src phosphorylation”.
